The results in this text go back to ChEMBL document CHEMBL1145131, “Structure-based design, synthesis, and biological evaluation of irreversible human rhinovirus 3C protease inhibitors. 8. Pharmacological optimization of orally bioavailable 2-pyridone-containing peptidomimetics” (J Med Chem, 2003).

Values after ≈ are worked out from the molar mass of the structure shown.

In data set [1] the test system is Enterovirus. Briefly: In vitro antirhinoviral activity against human rhinovirus serotypes 2, 3, 9, 14, 16 and 39 (mean).
The nature of data set [2]: Compound was tested in vitro for loss of compound after 30 min exposure to liver microsomes of dog at 25 uM concentration. It counts as ADME, organism-based, Canis lupus familiaris. The following applies: read-out: Metabolism. In short, it runs like this:
(§1)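 Pooled liver microsomes (dog, monkey or human; 1 mg/mL, 6–8 livers) with 2 mM NADPH in 100 mM potassium phosphate, pH 7.4, preincubated 1 min at 37 °C. Started with 25 μM compound, run 30 min, quenched with acetonitrile. Time-zero controls quenched before compound addition. Remaining compound by reversed-phase HPLC at 215 nm. Reported as % metabolized.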

Data set [3] can be described thus: Compound was tested for plasma concentration in dogs 7 hours after oral administration (30 mg/kg) in experiment 2. It is filed as ADME, organism-based, Canis lupus familiaris. The conditions noted are these: dog. In short, it runs like this: (§2)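 Male beagle dogs (BW ~9.3 kg, n = 3), single oral dose of 30 mg/kg. Vehicle was 80:20 propylene glycol:sterile water (15.0 mg/mL) or, in some studies, a 0.5% carboxymethyl cellulose suspension. Blood sampled up to 24 h. Plasma level at 7 h determined by LCMS. Noncompartmental analysis of individual concentration-time profiles.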

Data set [4] is described as follows: Compound was tested in vitro for loss of compound after 30 min exposure to liver microsomes of human at 25 uM concentration. It is filed as ADME, organism-based. The following applies: read-out: Metabolism. In short, it runs like this: as §1
A short description of data set [5]: Compound was tested in vitro for loss of compound after 30 min exposure to liver microsomes of monkey at 25 uM concentration. It is filed as ADME, Microsome. The conditions noted are these: simiiformes, read-out: Metabolism. Summed up:
as §1

Data set [6] has as its target T1, Human rhinovirus A protease (Human rhinovirus sp.) (UniProt Q4U254).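 Note: inhibition of the human rhinovirus 3C protease enzyme.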
T1 sequence (whole entry): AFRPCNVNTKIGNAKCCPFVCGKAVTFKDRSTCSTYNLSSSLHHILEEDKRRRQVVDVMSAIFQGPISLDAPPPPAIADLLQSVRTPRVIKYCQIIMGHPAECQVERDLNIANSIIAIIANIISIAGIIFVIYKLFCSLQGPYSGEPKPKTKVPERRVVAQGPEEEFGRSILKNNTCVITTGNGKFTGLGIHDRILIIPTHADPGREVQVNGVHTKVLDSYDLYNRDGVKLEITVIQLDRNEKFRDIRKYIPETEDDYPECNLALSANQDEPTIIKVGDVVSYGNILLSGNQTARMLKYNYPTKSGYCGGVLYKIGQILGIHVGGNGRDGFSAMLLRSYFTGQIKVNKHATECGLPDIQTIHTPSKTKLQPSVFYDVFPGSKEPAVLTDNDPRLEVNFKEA

A short description of data set [7]: Compound was tested in vitro for loss of compound after 2 hours exposure to hepatocytes of dog at 25 uM concentration. It is filed as ADME, organism-based, Canis lupus familiaris, Hepatocyte. The following applies: read-out: Metabolism.
A short description of data set [8]: Half-life upon exposure to human plasma. It counts as ADME, organism-based. In short, it runs like this: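 Pooled heparinized human plasma (10 donors) or 100 mM potassium phosphate pH 7.4 buffer (n = 3 each), spiked to final 25 μM compound from acetonitrile stock. Incubated at 37 °C for 1–3 h with regular sampling. Protein precipitated with acetonitrile, then LC quantification against a 0.05–40 μg/mL standard curve. Half-life by linear regression of mean concentration-time data.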

Data set [9] is described as follows: Compound was tested in vitro for loss of compound after 2 hours exposure to hepatocytes of human at 25 uM concentration. It counts as ADME, organism-based, Hepatocyte. The conditions noted are these: read-out: Metabolism.
Data set [10] can be described thus: Thermodynamic aqueous solubility was determined. It is filed as physicochemical. The conditions noted are these: buffer. Summed up:
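1–2 mg compound stirred in 1 mL of pH 7.0, 50 mM phosphate buffer at room temperature for 4 h. Filtered through a 0.45 μm filter. Filtrate concentration determined by HPLC against a standard of known concentration.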

For the next data set, the system named is Caco-2. The following applies: Homo sapiens.
A short description of data set [11]: Compound was tested for plasma concentration in CM-monkeys 7 hours after oral administration (50 mg/kg). It is filed as ADME, organism-based, Macaca fascicularis. The following applies: cynomolgus monkey. In short, it runs like this:
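Male CM-monkeys (BW ~3.9 kg, n = 3), single oral dose of 50 mg/kg in 80:20 propylene glycol:sterile water at 15.0 mg/mL. Blood sampled periodically up to 24 h post-dose. Plasma concentration at 7 h measured by LCMS. Parameters from noncompartmental analysis of individual concentration-time data.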

The nature of data set [12]: Compound was tested in vitro for loss of compound after 2 hours exposure to hepatocytes of monkey at 5 uM concentration. It is filed as ADME, cell-based, Hepatocyte. The conditions noted are these: simiiformes, read-out: Metabolism.
Data set [13] can be described thus: Compound was tested for plasma concentration in dogs 7 hours after oral administration (30 mg/kg) in experiment 1. It counts as ADME, organism-based, Canis lupus familiaris. The conditions noted are these: dog. In short, it runs like this:
as §2

The subject of data set [14] is Enterovirus. Briefly: In vitro anti-rhinoviral activity against human rhinovirus serotypes 2,3,9,14,16,25 and 39. It is filed as functional, organism-based.
Data set [15] can be described thus: Compound was tested in vitro for loss of compound after 4 hours exposure to hepatocytes of dog at 25 uM concentration. It is filed as ADME, organism-based, Canis lupus familiaris, Hepatocyte. The conditions noted are these: read-out: Metabolism.
Data set [16] can be described thus: Compound was tested in vitro for loss of compound after 4 hours exposure to hepatocytes of monkey at 25 uM concentration. It counts as ADME, cell-based, Hepatocyte. The conditions noted are these: simiiformes, read-out: Metabolism.
The species named for another data set is Canis familiaris. Kind of data set: Compound was tested for plasma protein binding of dog. It counts as ADME, organism-based, Canis lupus familiaris. Summed up:
(§3)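 Ultrafiltration binding. Compound added from 1 mM and 0.1 mM stocks into heparinized dog or human plasma or pH 7.4 phosphate buffer, giving final 1 and 10 μM. Incubated 1 h at 37 °C, then centrifugal ultrafiltration. Filtrate and whole plasma quantified by LCMS with internal standard. % free = filtrate/whole plasma × 100. Three replicates per species per concentration.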

Data set [17] in a line: Compound was tested for human plasma protein binding. It is filed as ADME, cell-free. Summed up:
as §3

Data set [18] in a line: Compound was tested in vitro for loss of compound after 4 hours exposure to hepatocytes of human at 25 uM concentration. It counts as ADME, organism-based, Hepatocyte. The following applies: read-out: Metabolism.

`CCOC(=O)c1ccc(OCCC2CCN(c3ccc(C)nn3)CC2)cc1` [PIRODAVIR] displayed a concentration for a half-maximal effect (EC50) with Enterovirus [1] of 31 nM.

For the molecule `CCOC(=O)/C=C/[C@H](C[C@@H]1CCNC1=O)NC(=O)[C@H](CC)n1cccc(NC(=O)c2cc(C)on2)c1=O`, the metabolised at 0.5 h, 25 µM in [2] came out at 37%; in [4], 61%; in data set [5], 61%. In addition, the concentration at 7 h in [3] was below 10 nM; in [11], 896 nM; in data set [13], 682 nM. Also, the K obs / 1 in [6] is 170000 M⁻¹ s⁻¹. Also, the metabolised at 2 h, 25 µM in data set [7] was 14%; in data set [9] it was 82%. Moreover, the half-life in data set [8] was 5.6 h. This molecule returned a thermodynamic solubility in data set [10] of 38 µg/mL (≈ 74 µM). In addition, the apparent permeability (Papp) with Caco-2 is 5 10e-6 cm s-1. For the same molecule, the metabolised at 2 h, 5 µM in data set [12] stood at 76%. Besides, a half-maximal effect with Enterovirus [14] (EC50) was put at 47 nM.

On to `Cc1cc(C(=O)Nc2cccn([C@@H](Cc3ccc(F)c(F)c3)C(=O)N[C@H](/C=C/C(=O)OC(C)C)C[C@@H]3CCNC3=O)c2=O)no1`, for which the metabolised at 0.5 h, 25 µM is 57% in data set [2] and 56% in data set [4]. Also, the concentration at 7 h is 959 nM in [3], 12 nM in data set [11] and 815 nM in [13]. Further, the metabolised at 4 h, 25 µM is 16% in data set [15], 92% in data set [16] and 87% in [18]. Further, the half-life in data set [8] is 9.7 h. The results for the Free (in the data set listed under Canis familiaris; in [17]) were 19% and 9%, respectively. For the same molecule, the solubility (thermodynamic) in [10] amounted to 21 µg/mL (≈ 33.6 µM). Besides, the apparent permeability coefficient (Papp) with Caco-2 is 36 10e-6 cm s-1. The EC50 in the data set on Enterovirus [14] worked out at 78 nM.
